These results are taken from ChEMBL document CHEMBL1122008, “Lipophilic 5'-(alkyl phosphate) esters of 1-beta-D-arabinofuranosylcytosine and its N4-acyl and 2,2'-anhydro-3'-O-acyl derivatives as potential prodrugs” (1982).

Format in all cases: functional
Test [1] has as its system Mus musculus. As to the kind of experiment: Antitumor activity against L1210 leukemia in mice (Average weight per mouse on day 1.) at the dose of 240 mg/kg. In short, it runs like this:
(§1)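 Male B6D2F1J mice (5–9 per group) received 10^5 L1210 cells i.p. on day 0 and drug from day 1, given qd×5 or q4d(2,6). Vehicles were sterile water, 0.05 M potassium phosphate pH 7.4, or 0.4% Tween 80/0.5% CMC/0.9% benzyl alcohol/0.9% saline. Read-out is average body weight per mouse (g) on day 1.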

Test [2] relates to Mus musculus. The test is described as follows: Antitumor activity against L1210 leukemia in mice (Average weight per mouse on day 1.) at the dose of 180 mg/kg. In short, it runs like this: as §1
Test [3] deals with Mus musculus. The test is described as follows: Antitumor activity against L1210 leukemia in mice (Percent increase in life span.) at the dose of 240 mg/kg (mice surviving 20 or more days). The method in brief:
(§2)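 Male B6D2F1J mice, groups of 5–9, inoculated ip with 10^5 L1210 cells on day 0. Dosing starts day 1 on a qd×5 or q4d(2,6) schedule. Vehicles are sterile water, pH 7.4 0.05 M potassium phosphate buffer, or 0.4% Tween 80/0.5% CMC/0.9% benzyl alcohol/0.9% saline. %ILS = (T/C − 1)×100 from median survival. Weights taken days 1 and 7.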

For test [4], the system named is Mus musculus. The test is described as follows: Antitumor activity against L1210 leukemia in mice (Average 7-day weight change) at the dose of 180 mg/kg. In short, it runs like this: (§3)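 Male B6D2F1J mice, groups of five to nine, inoculated ip with 10^5 L1210 cells on day 0. Drug treatment started day 1 on qd×5 or q4d(2,6) schedule. Vehicles: ara-C in sterile water; the n-butyl phosphate ester in 0.05 M pH 7.4 potassium phosphate buffer; others as suspensions in 0.4% Tween 80/0.5% low-density CMC/0.9% benzyl alcohol/0.9% saline. Mice weighed days 1 and 7; 7-day weight change given as g/mouse and %.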

Test [5] relates to Mus musculus. The test is described as follows: Antitumor activity against L1210 leukemia in mice (Average 7-day weight change (%)) at the dose of 240 mg/kg. The method in brief:
as §3

Test [6] concerns Mus musculus. As to the kind of experiment: Antitumor activity against L1210 leukemia in mice (Average 7-day weight change (%)) at the dose of 180 mg/kg. In short, it runs like this:
as §3

Test [7] has as its system Mus musculus. As to the kind of experiment: Antitumor activity against L1210 leukemia in mice (Percent increase in life span.) at the dose of 180 mg/kg (mice surviving 20 or more days). The method in brief:
as §2

Test [8] has as its system Mus musculus. As to the kind of experiment: Antitumor activity against L1210 leukemia in mice (Average 7-day weight change) at the dose of 240 mg/kg. The method in brief: as §3

By ILS is commonly meant how much longer treated animals lived than controls. Turning to `CCCCCCCCCCCCCC(=O)O[C@H]1[C@@H]2Oc3nc(=N)ccn3[C@@H]2O[C@@H]1COP(=O)(O)OCCCC`, the Average weight with Mus musculus [1] came out at 23.4 g mouse-1; in the test on Mus musculus [2], 23.2 g mouse-1. The same molecule gave an ILS at 240 mg/kg in the test on Mus musculus [3] of 112%. In addition, the Weight change is reported as -2.6 g mouse-1 with Mus musculus [4], -17% in the test with Mus musculus [5], -11% in the test with Mus musculus [6] and -4 g mouse-1 in the test on Mus musculus [8]. This molecule showed an increase in lifespan (ILS) at 180 mg/kg with Mus musculus [7] of 100%.
